Results: ChEMBL document CHEMBL5058577, “EUbOPEN Chemogenomics Library 2 (Multiplex)” (2022)

Test system: Fibroblast
Test: Multiplex assay against human fibroblast
Type: toxicity, cell-based
Method in brief: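 Compound was added to live cells that had been stained at seeding with Hoechst33342, BioTracker Green Microtubule Cytoskeleton Dye, MitoTracker Red and Annexin V Alexa Fluor 680, and imaging followed on a CQ1 microscope at 37°C and 5% CO2. CellPathfinder machine-learning gating divided cells into Hoechst high-intensity objects or normal cells, normal cells into healthy, pyknosed or fragmented nuclei, and pyknosed cells into mitotic or apoptotic. Tubulin, mitochondrial-mass and membrane-permeability phenotypes are per cents of healthy-nucleus cells.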

[1] = 12 h, 1 µM, compound concentration 1 uM, replicate 1
[2] = 12 h, 1 µM, compound concentration 1 uM, replicate 2
[3] = 12 h, 10 µM, compound concentration 10 uM, replicate 1
[4] = 12 h, 10 µM, compound concentration 10 uM, replicate 2
[5] = 24 h, 1 µM, compound concentration 1 uM, replicate 1
[6] = 24 h, 1 µM, compound concentration 1 uM, replicate 2
[7] = 24 h, 10 µM, compound concentration 10 uM, replicate 1
[8] = 24 h, 10 µM, compound concentration 10 uM, replicate 2
[9] = 48 h, 1 µM, compound concentration 1 uM, replicate 1
[10] = 48 h, 1 µM, compound concentration 1 uM, replicate 2
[11] = 48 h, 10 µM, compound concentration 10 uM, replicate 1
[12] = 48 h, 10 µM, compound concentration 10 uM, replicate 2

COCCCN1CCC(NC(=O)c2cc(Cl)c(N)c3c2OCC3)CC1 [PRUCALOPRIDE]
Population Apoptotic (%) [1]: 33%
Population Fragmented Nuclei (%) [1]: 20%
Population Healthy Nuclei (%) [1]: 62%
Population Hoechst High Intensity Objects (%) [1]: 3%
Population Membrane Permeable-Phenotype (%) [1]: 0%
Population Mitochondria Different-Phenotype (%) [1]: 3%
Population Mitotic Cells (%) [1]: 66%
Population Normal (%) [1]: 96%
Population Pyknosed Nuclei (%) [1]: 16%
Population Tubulin-Different-Phenotype (%) [1]: 30%
Total Cell Count [1]: 132
Population Apoptotic (%) [2]: 48%
Population Fragmented Nuclei (%) [2]: 31%
Population Healthy Nuclei (%) [2]: 48%
Population Hoechst High Intensity Objects (%) [2]: 4%
Population Membrane Permeable-Phenotype (%) [2]: 5%
Population Mitochondria Different-Phenotype (%) [2]: 8%
Population Mitotic Cells (%) [2]: 52%
Population Normal (%) [2]: 95%
Population Pyknosed Nuclei (%) [2]: 20%
Population Tubulin-Different-Phenotype (%) [2]: 51%
Total Cell Count [2]: 130
Population Apoptotic (%) [3]: 30%
Population Fragmented Nuclei (%) [3]: 12%
Population Healthy Nuclei (%) [3]: 66%
Population Hoechst High Intensity Objects (%) [3]: 0%
Population Membrane Permeable-Phenotype (%) [3]: 1%
Population Mitochondria Different-Phenotype (%) [3]: 7%
Population Mitotic Cells (%) [3]: 70%
Population Normal (%) [3]: 99%
Population Pyknosed Nuclei (%) [3]: 20%
Population Tubulin-Different-Phenotype (%) [3]: 31%
Total Cell Count [3]: 144
Population Apoptotic (%) [4]: 35%
Population Fragmented Nuclei (%) [4]: 28%
Population Healthy Nuclei (%) [4]: 46%
Population Hoechst High Intensity Objects (%) [4]: 11%
Population Membrane Permeable-Phenotype (%) [4]: 7%
Population Mitochondria Different-Phenotype (%) [4]: 3%
Population Mitotic Cells (%) [4]: 64%
Population Normal (%) [4]: 88%
Population Pyknosed Nuclei (%) [4]: 25%
Population Tubulin-Different-Phenotype (%) [4]: 55%
Total Cell Count [4]: 153
Population Apoptotic (%) [5]: 48%
Population Fragmented Nuclei (%) [5]: 20%
Population Healthy Nuclei (%) [5]: 57%
Population Hoechst High Intensity Objects (%) [5]: 2%
Population Membrane Permeable-Phenotype (%) [5]: 0%
Population Mitochondria Different-Phenotype (%) [5]: 3%
Population Mitotic Cells (%) [5]: 51%
Population Normal (%) [5]: 97%
Population Pyknosed Nuclei (%) [5]: 21%
Population Tubulin-Different-Phenotype (%) [5]: 25%
Total Cell Count [5]: 136
Population Apoptotic (%) [6]: 72%
Population Fragmented Nuclei (%) [6]: 36%
Population Healthy Nuclei (%) [6]: 49%
Population Hoechst High Intensity Objects (%) [6]: 7%
Population Membrane Permeable-Phenotype (%) [6]: 7%
Population Mitochondria Different-Phenotype (%) [6]: 4%
Population Mitotic Cells (%) [6]: 27%
Population Normal (%) [6]: 92%
Population Pyknosed Nuclei (%) [6]: 14%
Population Tubulin-Different-Phenotype (%) [6]: 50%
Total Cell Count [6]: 138
Population Apoptotic (%) [7]: 63%
Population Fragmented Nuclei (%) [7]: 10%
Population Healthy Nuclei (%) [7]: 74%
Population Hoechst High Intensity Objects (%) [7]: 6%
Population Membrane Permeable-Phenotype (%) [7]: 1%
Population Mitochondria Different-Phenotype (%) [7]: 6%
Population Mitotic Cells (%) [7]: 36%
Population Normal (%) [7]: 93%
Population Pyknosed Nuclei (%) [7]: 15%
Population Tubulin-Different-Phenotype (%) [7]: 30%
Total Cell Count [7]: 128
Population Apoptotic (%) [8]: 30%
Population Fragmented Nuclei (%) [8]: 24%
Population Healthy Nuclei (%) [8]: 57%
Population Hoechst High Intensity Objects (%) [8]: 5%
Population Membrane Permeable-Phenotype (%) [8]: 11%
Population Mitochondria Different-Phenotype (%) [8]: 3%
Population Mitotic Cells (%) [8]: 69%
Population Normal (%) [8]: 94%
Population Pyknosed Nuclei (%) [8]: 18%
Population Tubulin-Different-Phenotype (%) [8]: 56%
Total Cell Count [8]: 148
Population Apoptotic (%) [9]: 50%
Population Fragmented Nuclei (%) [9]: 25%
Population Healthy Nuclei (%) [9]: 60%
Population Hoechst High Intensity Objects (%) [9]: 4%
Population Membrane Permeable-Phenotype (%) [9]: 2%
Population Mitochondria Different-Phenotype (%) [9]: 3%
Population Mitotic Cells (%) [9]: 50%
Population Normal (%) [9]: 95%
Population Pyknosed Nuclei (%) [9]: 14%
Population Tubulin-Different-Phenotype (%) [9]: 38%
Total Cell Count [9]: 146
Population Fragmented Nuclei (%) [10]: 36%
Population Healthy Nuclei (%) [10]: 49%
Population Hoechst High Intensity Objects (%) [10]: 2%
Population Membrane Permeable-Phenotype (%) [10]: 3%
Population Mitochondria Different-Phenotype (%) [10]: 6%
Population Normal (%) [10]: 97%
Population Pyknosed Nuclei (%) [10]: 13%
Population Tubulin-Different-Phenotype (%) [10]: 53%
Total Cell Count [10]: 132
Population Apoptotic (%) [11]: 64%
Population Fragmented Nuclei (%) [11]: 22%
Population Healthy Nuclei (%) [11]: 66%
Population Hoechst High Intensity Objects (%) [11]: 2%
Population Membrane Permeable-Phenotype (%) [11]: 1%
Population Mitochondria Different-Phenotype (%) [11]: 6%
Population Mitotic Cells (%) [11]: 35%
Population Normal (%) [11]: 97%
Population Pyknosed Nuclei (%) [11]: 10%
Population Tubulin-Different-Phenotype (%) [11]: 38%
Total Cell Count [11]: 136
Population Apoptotic (%) [12]: 62%
Population Fragmented Nuclei (%) [12]: 34%
Population Healthy Nuclei (%) [12]: 48%
Population Hoechst High Intensity Objects (%) [12]: 6%
Population Membrane Permeable-Phenotype (%) [12]: 7%
Population Mitochondria Different-Phenotype (%) [12]: 7%
Population Mitotic Cells (%) [12]: 37%
Population Normal (%) [12]: 93%
Population Pyknosed Nuclei (%) [12]: 17%
Population Tubulin-Different-Phenotype (%) [12]: 57%
Total Cell Count [12]: 146
